From ChEMBL document CHEMBL1157507, “Design, synthesis, and evaluation of novel mutual prodrugs (hybrid drugs) of all-trans-retinoic acid and histone deacetylase inhibitors with enhanced anticancer activities in breast and prostate cancer cells in vitro” (J Med Chem, 2008)

tested on: MCF7; experiment: Growth inhibition of human MCF7 cells after 5 days by MTT assay; type: functional; conditions: MCF7, 120 h

| Compound | GI50 |
| --- | --- |
| CC1=C(/C=C/C(C)=C/C=C/C(C)=C/C(=O)Oc2ccc(COC(=O)Nc3ccccc3NC(=O)c3ccc(CNC(=O)OCc4cccnc4)cc3)cc2)C(C)(C)CCC1 | 0.06 µM |
| CC1=C(/C=C/C(C)=C/C=C/C(C)=C/C(=O)OCOC(=O)NCC(=O)Nc2ccccc2NC(=O)c2ccc(CNC(=O)OCc3cccnc3)cc2)C(C)(C)CCC1 | 0.15 µM |
| CC(=O)Nc1ccc(C(=O)Nc2ccccc2NC(=O)OCc2ccc(OC(=O)/C=C(C)/C=C/C=C(C)/C=C/C3=C(C)CCCC3(C)C)cc2)cc1 | 0.52 µM |
| CC(=O)Nc1ccc(C(=O)Nc2ccccc2NC(=O)CNC(=O)OCOC(=O)/C=C(C)/C=C/C=C(C)/C=C/C2=C(C)CCCC2(C)C)cc1 | 0.25 µM |

tested on: PC-3; experiment: Growth inhibition of human PC3 cells at 20 uM after 5 days by MTT assay; type: functional; conditions: PC-3, 120 h
Procedure, shortened: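 PC-3 cells in RPMI 1640 with 10% FBS were seeded at 2 × 10⁴/well, adhered 24 h, then given a single 20 µM concentration in 10% DMSO/90% ethanol for 5 days, with renewal on day 3. Growth was read by MTT (0.5 mg/mL, 2 h, formazan in DMSO, A560). Triplicate wells; at least three independent experiments.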

| Compound | inhibition at 20 µM |
| --- | --- |
| CCCC(=O)OCc1ccc(OC(=O)/C=C(C)/C=C/C=C(C)/C=C/C2=C(C)CCCC2(C)C)cc1 | 80% |

tested on: MCF7; experiment: Growth inhibition of human MCF7 cells expressing HOX-B7 after 5 days by MTT assay; type: functional; conditions: MCF7, 120 h

| Compound | GI50 |
| --- | --- |
| CC1=C(/C=C/C(C)=C/C=C/C(C)=C/C(=O)Oc2ccc(COC(=O)Nc3ccccc3NC(=O)c3ccc(CNC(=O)OCc4cccnc4)cc3)cc2)C(C)(C)CCC1 | 0.72 µM |
| CC1=C(/C=C/C(C)=C/C=C/C(C)=C/C(=O)OCOC(=O)NCC(=O)Nc2ccccc2NC(=O)c2ccc(CNC(=O)OCc3cccnc3)cc2)C(C)(C)CCC1 | 0.006 µM |
| CC(=O)Nc1ccc(C(=O)Nc2ccccc2NC(=O)OCc2ccc(OC(=O)/C=C(C)/C=C/C=C(C)/C=C/C3=C(C)CCCC3(C)C)cc2)cc1 | 8.13 µM |
| CC(=O)Nc1ccc(C(=O)Nc2ccccc2NC(=O)CNC(=O)OCOC(=O)/C=C(C)/C=C/C=C(C)/C=C/C2=C(C)CCCC2(C)C)cc1 | 1.2 µM |

tested on: MCF7; experiment: Growth inhibition of human tamoxifen-resistant MCF7 cells after 5 days by MTT assay; type: functional; conditions: MCF7, 120 h

| Compound | GI50 |
| --- | --- |
| CC1=C(/C=C/C(C)=C/C=C/C(C)=C/C(=O)Oc2ccc(COC(=O)Nc3ccccc3NC(=O)c3ccc(CNC(=O)OCc4cccnc4)cc3)cc2)C(C)(C)CCC1 | 0.21 µM |
| CC1=C(/C=C/C(C)=C/C=C/C(C)=C/C(=O)OCOC(=O)NCC(=O)Nc2ccccc2NC(=O)c2ccc(CNC(=O)OCc3cccnc3)cc2)C(C)(C)CCC1 | 0.02 µM |
| CC(=O)Nc1ccc(C(=O)Nc2ccccc2NC(=O)OCc2ccc(OC(=O)/C=C(C)/C=C/C=C(C)/C=C/C3=C(C)CCCC3(C)C)cc2)cc1 | 0.08 µM |
| CC(=O)Nc1ccc(C(=O)Nc2ccccc2NC(=O)CNC(=O)OCOC(=O)/C=C(C)/C=C/C=C(C)/C=C/C2=C(C)CCCC2(C)C)cc1 | 0.17 µM |

tested on: MDA-MB-231; experiment: Growth inhibition of human MDA-MB-231 cells after 5 days by MTT assay; type: functional; conditions: MDA-MB-231, 120 h

| Compound | GI50 |
| --- | --- |
| CC1=C(/C=C/C(C)=C/C=C/C(C)=C/C(=O)Oc2ccc(COC(=O)Nc3ccccc3NC(=O)c3ccc(CNC(=O)OCc4cccnc4)cc3)cc2)C(C)(C)CCC1 | 0.17 µM |
| CCCC(=O)OCc1ccc(OC(=O)/C=C(C)/C=C/C=C(C)/C=C/C2=C(C)CCCC2(C)C)cc1 | 0.01 µM |
| CC(=O)Nc1ccc(C(=O)Nc2ccccc2N)cc1 [TACEDINALINE] | 0.17 µM |
| CC1=C(/C=C/C(C)=C/C=C/C(C)=C/C(=O)OCOC(=O)NCC(=O)Nc2ccccc2NC(=O)c2ccc(CNC(=O)OCc3cccnc3)cc2)C(C)(C)CCC1 | 0.94 µM |
| CC1=C(/C=C/C(C)=C/C=C/C(C)=C/C(=O)O)C(C)(C)CCC1 [TRETINOIN] | 10.8 µM |
| CC(=O)Nc1ccc(C(=O)Nc2ccccc2NC(=O)OCc2ccc(OC(=O)/C=C(C)/C=C/C=C(C)/C=C/C3=C(C)CCCC3(C)C)cc2)cc1 | 0.02 µM |
| CCCC(=O)[O-].[Na+] [SODIUM BUTYRATE] | > 1000 µM |
| CC(=O)Nc1ccc(C(=O)Nc2ccccc2NC(=O)CNC(=O)OCOC(=O)/C=C(C)/C=C/C=C(C)/C=C/C2=C(C)CCCC2(C)C)cc1 | 0.63 µM |

tested on: PC-3; experiment: Growth inhibition of human PC3 cells after 5 days by MTT assay; type: functional; conditions: PC-3, 120 h
Procedure, shortened: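 PC-3 cells in RPMI 1640 with 10% FBS and 1% penicillin/streptomycin (37 °C, 5% CO2) were seeded at 2 × 10⁴/well and allowed to adhere 24 h. They were dosed over a concentration range in 10% DMSO/90% ethanol for 5 days, with drug and medium renewed on day 3. MTT (0.5 mg/mL) was added for 2 h, formazan dissolved in DMSO, and A560 read. Triplicate wells, ≥3 experiments; GI50 from nonlinear regression.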

| Compound | GI50 |
| --- | --- |
| CC1=C(/C=C/C(C)=C/C=C/C(C)=C/C(=O)Oc2ccc(COC(=O)Nc3ccccc3NC(=O)c3ccc(CNC(=O)OCc4cccnc4)cc3)cc2)C(C)(C)CCC1 | 0.18 µM |
| CCCC(=O)OCc1ccc(OC(=O)/C=C(C)/C=C/C=C(C)/C=C/C2=C(C)CCCC2(C)C)cc1 | 1.02 µM |
| CC(=O)Nc1ccc(C(=O)Nc2ccccc2N)cc1 [TACEDINALINE] | 0.29 µM |
| CC1=C(/C=C/C(C)=C/C=C/C(C)=C/C(=O)OCOC(=O)NCC(=O)Nc2ccccc2NC(=O)c2ccc(CNC(=O)OCc3cccnc3)cc2)C(C)(C)CCC1 | 0.04 µM |
| CC1=C(/C=C/C(C)=C/C=C/C(C)=C/C(=O)O)C(C)(C)CCC1 [TRETINOIN] | 7.6 µM |
| CC(=O)Nc1ccc(C(=O)Nc2ccccc2NC(=O)OCc2ccc(OC(=O)/C=C(C)/C=C/C=C(C)/C=C/C3=C(C)CCCC3(C)C)cc2)cc1 | 0.87 µM |
| CCCC(=O)[O-].[Na+] [SODIUM BUTYRATE] | 72.4 µM |
| CC(=O)Nc1ccc(C(=O)Nc2ccccc2NC(=O)CNC(=O)OCOC(=O)/C=C(C)/C=C/C=C(C)/C=C/C2=C(C)CCCC2(C)C)cc1 | 4.27 µM |

tested on: MCF7; experiment: Growth inhibition of long-term letrozole cultured human MCF7 cells after 5 days by MTT assay; type: functional; conditions: MCF7, 120 h

| Compound | GI50 |
| --- | --- |
| CC1=C(/C=C/C(C)=C/C=C/C(C)=C/C(=O)OCOC(=O)NCC(=O)Nc2ccccc2NC(=O)c2ccc(CNC(=O)OCc3cccnc3)cc2)C(C)(C)CCC1 | 0.02 µM |

tested on: Serum; experiment: Stability in 80% human serum in 0.02 M phosphate buffer at pH 7.2 after 24 hrs; type: ADME, cell-free; conditions: pH 7.2, 24 h
Procedure, shortened: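 Each agent was incubated 24 h at 37 °C in 80% human serum containing 20% 0.02 M phosphate buffer, pH 7.2. Samples were extracted and analysed by reverse-phase C18 HPLC with photodiode-array detection: 350 nm for ATRA and prodrugs, 245 nm for HDIs. The gradient ran from 20 mM ammonium acetate/methanol (50:50) to methanol at 0.8 mL/min.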

| Compound | Stability |
| --- | --- |
| CC1=C(/C=C/C(C)=C/C=C/C(C)=C/C(=O)Oc2ccc(COC(=O)Nc3ccccc3NC(=O)c3ccc(CNC(=O)OCc4cccnc4)cc3)cc2)C(C)(C)CCC1 | Stable |
| CCCC(=O)OCc1ccc(OC(=O)/C=C(C)/C=C/C=C(C)/C=C/C2=C(C)CCCC2(C)C)cc1 | Stable |
| NCC(=O)Nc1ccccc1NC(=O)c1ccc(CNC(=O)OCc2cccnc2)cc1 | Stable |
| CC(=O)Nc1ccc(C(=O)Nc2ccccc2NC(=O)OCc2ccc(OC(=O)/C=C(C)/C=C/C=C(C)/C=C/C3=C(C)CCCC3(C)C)cc2)cc1 | Stable |
| CC(=O)Nc1ccc(C(=O)Nc2ccccc2NC(=O)CNC(=O)OCOC(=O)/C=C(C)/C=C/C=C(C)/C=C/C2=C(C)CCCC2(C)C)cc1 | Stable |
